Assay [1] deals with T1, Thymidylate synthase (Lactobacillus casei) (UniProt P00469).
T1 sequence (whole entry): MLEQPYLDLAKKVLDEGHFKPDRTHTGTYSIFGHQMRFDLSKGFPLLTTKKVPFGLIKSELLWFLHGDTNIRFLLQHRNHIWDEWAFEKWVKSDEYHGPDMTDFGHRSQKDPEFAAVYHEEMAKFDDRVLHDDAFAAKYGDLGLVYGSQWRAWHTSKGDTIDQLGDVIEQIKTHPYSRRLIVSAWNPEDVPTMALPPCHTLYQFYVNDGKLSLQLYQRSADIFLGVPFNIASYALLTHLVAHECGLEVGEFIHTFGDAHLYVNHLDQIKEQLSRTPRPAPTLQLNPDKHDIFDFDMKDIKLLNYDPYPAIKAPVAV
The assay can be described thus: Substrate concentration measured for Inactivation of thymidylate synthetase at a dose 10.0 pH 6.8, 30 degrees Centigrade. As to conditions: Lacticaseibacillus casei. The essentials:
(§1)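 Thymidylate synthetase from methotrexate-resistant Lactobacillus casei, activated by dialysis against 0.1 M potassium phosphate pH 6.8 with 50 mM mercaptoethanol, then freed of thiol on Sephadex G-25. Enzyme at 0.1–0.4 μM preincubated at 30 °C in 6 mM potassium phosphate pH 6.8, 3 mM MgCl2, 0.12 mM EDTA with inhibitor, with or without substrate for protection. Aliquots were taken over time and assayed.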

Assay [2] has as its target T1, Thymidylate synthase (Lactobacillus casei). The experiment in a line: Substrate concentration measured for Inactivation of thymidylate synthetase at a dose 5.56, pH 6.8, 30 degrees Centigrade. As to conditions: Lacticaseibacillus casei. The essentials:
as §1

The target is the same in assay [3]. The assay can be described thus: Inactivation of thymidylate synthetase measured as kobs at a dose 10.0, pH 6.8, 30 degrees Centigrade. The note with it: Lacticaseibacillus casei. The essentials: as §1
Assay [4] has the same target. The assay can be described thus: Inactivation of thymidylate synthetase measured as kobs at a dose 5.56, pH 6.8, 30 degrees Centigrade. As to conditions: Lacticaseibacillus casei. The essentials: as §1
Assay [5] concerns the target T2, Thymidylate synthase (Lactobacillus casei, UniProt P00469).
T2 sequence (P00469 whole entry): T1 sequence (whole entry)
The experiment in a line: Inactivation of thymidylate synthetase measured as Ki at 6.8 pH 30 degrees Celsius temp. Also noted: species or system Lacticaseibacillus casei. The essentials:
(§2)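 L. casei (methotrexate-resistant) thymidylate synthetase, activated in 50 mM 2-mercaptoethanol, then freed of thiol on Sephadex G-25 in 0.05 M phosphate pH 6.8; 0.1–0.4 μM enzyme preincubated at 30 °C with inhibitor in 6 mM potassium phosphate pH 6.8, 3 mM MgCl2, 0.12 mM EDTA. Aliquots at 0–50 s assayed 60 s with 50 μM [5-3H]dUMP; ln % activity vs time gives kobs.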

Assay [6] addresses T1, Thymidylate synthase (Lactobacillus casei). The experiment in a line: Inactivation of thymidylate synthetase measured as k2 at 6.8 pH 30 degrees Celsius temp. The note with it: Lacticaseibacillus casei. The essentials:
as §2

Assay [7] shares this target. The experiment in a line: Inactivation of thymidylate synthetase measured as kcat at 6.8 pH 30 degrees Centigrade temp. The note with it: Lacticaseibacillus casei. The essentials: as §2
For assay [8] the target is unchanged. The experiment in a line: Substrate concentration measured for Inactivation of thymidylate synthetase at a dose 2.0 pH 6.8, 30 degrees Centigrade. As to conditions: Lacticaseibacillus casei. The essentials: as §1
Assay [9] shares this target. The assay can be described thus: Substrate concentration measured for Inactivation of thymidylate synthetase at a dose 0.6, pH 6.8, 30 degrees Centigrade. The note with it: Lacticaseibacillus casei. In outline:
as §1

Assay [10] shares this target. The assay can be described thus: Inactivation of thymidylate synthetase measured as kobs at 0.6 pH 30 degrees Celsius temp. As to conditions: Lacticaseibacillus casei. In outline:
as §1

For assay [11] the target is unchanged. The experiment in a line: Inactivation of thymidylate synthetase measured as kobs at 2.0 pH 30 degrees Celsius temp. As to conditions: Lacticaseibacillus casei. The essentials: as §1
Assay [12] shares this target. The experiment in a line: Inactivation of thymidylate synthetase measured as kobs at a dose 1.0 pH 6.8, 30 degrees Centigrade. The note with it: Lacticaseibacillus casei. In outline:
as §2

For assay [13] the target is unchanged. The assay can be described thus: Inactivation of thymidylate synthetase measured as kobs at a dose 10.0 pH 6.8, 30 degrees Centigrade. The note with it: Lacticaseibacillus casei. The essentials:
as §2

For assay [14] the target is unchanged. The assay can be described thus: Inactivation of thymidylate synthetase measured as kobs at a dose 3.0 pH 6.8, 30 degrees Centigrade. As to conditions: Lacticaseibacillus casei. In outline:
as §2

For assay [15] the target is unchanged. The experiment in a line: Inactivation of thymidylate synthetase measured as kobs at a dose 30.0.0 pH 6.8, 30 degrees Centigrade. As to conditions: Lacticaseibacillus casei. In outline:
as §2

The target in assay [16] is T2, Thymidylate synthase. The assay can be described thus: Inactivation of thymidylate synthetase measured asKi at 6.8 pH 30 degrees Celsius temp. Also noted: species or system Lacticaseibacillus casei. The essentials: as §2
Assay [17] concerns the target T1, Thymidylate synthase (Lactobacillus casei). The experiment in a line: Inactivation of thymidylate synthetase measur as kcat at 6.8 pH 30 degrees Celsius temp. As to conditions: Lacticaseibacillus casei. In outline:
as §1

Assay [18] shares this target. The assay can be described thus: Inactivation of thymidylate synthetase measured as k2 at 7 pH 24 degrees Celsius temp. The note with it: Lacticaseibacillus casei.
The target is the same in assay [19]. The assay can be described thus: Inactivation of thymidylate synthetase measured as k2 at 7 pH 4 degrees Celsius temp. The note with it: Lacticaseibacillus casei.

With `O=C1C=CC(=O)C(c2cn([C@H]3C[C@H](O)[C@@H](CO)O3)c(=O)[nH]c2=O)=C1`, the Substrate in assay [1] and in assay [2] was 0 µM throughout. The k obs was 0.0048 s⁻¹ in assay [3] and 0.0029 s⁻¹ in assay [4].
In assay [5], `O=C(CBr)c1cn([C@H]2C[C@H](O)[C@@H](COP(=O)(O)O)O2)c(=O)[nH]c1=O` gave a Ki of 4000 nM. This compound also showed a k2 in assay [6] of 600 M⁻¹ s⁻¹. The compound also returned a k cat in assay [7] of 0.0025 s⁻¹.
Take `O=C1C=CC(=O)C=C1`: the Substrate in assay [8] and in assay [9] was 0 µM each time. In addition, the k obs in assay [10] is 0.0025 s⁻¹; in assay [11], 0.0126 s⁻¹.
`O=C1C=CC(=O)C(c2ccccc2)=C1` registered a k2 in assay [6] of 2600. Moreover, the k obs was 0.0034 s⁻¹ in assay [12], 0.025 s⁻¹ in assay [13], 0.007 s⁻¹ in [14] and 0.078 s⁻¹ in assay [15].
As for `O=c1[nH]c(=O)n([C@H]2C[C@H](O)[C@@H](COP(=O)(O)O)O2)cc1[N+](=O)[O-]` [5-NITRO-DUMP], the Ki in assay [16] is 500 nM. Moreover, the k2 in assay [6] is 300000 M⁻¹ s⁻¹. The k cat in [17] came out at 0.146 s⁻¹.
The compound `NC(=O)CI` gave a k2 in assay [18] of 7 M⁻¹.
Consider `CCN1C(=O)C=CC1=O`, for which the k2 in assay [19] was found to be 13 M⁻¹.
As for `O=C(CBr)c1cn(C2CC(O)C(OP(=O)(O)O)O2)c(=O)[nH]c1=O` (centres undefined), in assay [16], the Ki stood at 2000 nM. Besides, the k2 in assay [6] stood at 32000. This compound also came in with a k cat in assay [7] of 0.065 s⁻¹.

Values taken from ChEMBL document CHEMBL1122243, “5-p-benzoquinonyl-2'-deoxyuridine 5'-phosphate: a possible mechanism-based inhibitor of thymidylate synthetase” (J Med Chem, 1983).
